How the values were obtained:
Format in all cases: functional
Rattus norvegicus [1] = test: Compound was tested for hypolipidemic activity in male Sprague-Dawley rats by measuring change in body weight after administration of 635 mg dose per kg of diet
How it was run: (§1)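 Orotic acid liver-lipid model: groups of six male Sprague-Dawley rats unless noted. Test compound mixed into the orotic acid diet at the stated mg/kg diet. Diet and water ad libitum for 14 days, with growth and diet intake monitored. Impaired growth with normal intake was taken as toxicity. At sacrifice, liver homogenized in cold 0.63 M phosphate buffer, pH 7.4. Liver triglyceride and cholesterol reported as mg/g wet liver.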

Rattus norvegicus [2] = test: Compound was tested for hypolipidemic activity in male Sprague-Dawley rats by measuring amount of liver cholesterol after administration of 635 mg dose per kg of diet; how it was run: as §1
Rattus norvegicus [3] = test: Compound was tested for hypolipidemic activity in male Sprague-Dawley rats by measuring amount of liver triglyceride after administration of 635 mg dose per kg of diet; how it was run: as §1
Rattus norvegicus [4] = test: Compound was tested for hypolipidemic activity in male Sprague-Dawley rats by measuring amount of liver cholesterol after administration of 770 mg dose per kg of diet; how it was run: as §1
Rattus norvegicus [5] = test: Compound was tested for hypolipidemic activity in male Sprague-Dawley rats by measuring change in body weight after administration of 770 mg dose per kg of diet; how it was run: as §1
Rattus norvegicus [6] = test: Compound was tested for hypolipidemic activity in male Sprague-Dawley rats by measuring amount of liver triglyceride after administration of 770 mg dose per kg of diet; how it was run: as §1
Rattus norvegicus [7] = test: Compound was tested for hypolipidemic activity in male Sprague-Dawley rats by measuring amount of liver triglyceride after administration of 600 mg dose per kg of diet; how it was run: as §1
Rattus norvegicus [8] = test: Compound was tested for hypolipidemic activity in male Sprague-Dawley rats by measuring amount of liver cholesterol after administration of 400 mg dose per kg of diet; how it was run: as §1
Rattus norvegicus [9] = test: Compound was tested for hypolipidemic activity in male Sprague-Dawley rats by measuring change in body weight after administration of 400 mg dose per kg of diet; how it was run: as §1
Rattus norvegicus [10] = test: Compound was tested for hypolipidemic activity in male Sprague-Dawley rats by measuring amount of liver triglyceride after administration of 100 mg dose per kg of diet; how it was run: as §1
Rattus norvegicus [11] = species: Rattus norvegicus; test: The activity relative to DPTH in liver cholesterol
How it was run: (§2)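 Relative activity is the midpoint dose from the orotic acid rat dose-response curves compared against DPTH, with DPTH set to 1.00. Calculated separately for liver cholesterol and for liver triglyceride.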

Rattus norvegicus [12] = test: Compound was tested for hypolipidemic activity in male Sprague-Dawley rats by measuring change in body weight after administration of 100 mg dose per kg of diet; how it was run: as §1
Rattus norvegicus [13] = species: Rattus norvegicus; test: The activity relative to DPTH in liver triglyceride; how it was run: as §2
Rattus norvegicus [14] = test: Compound was tested for hypolipidemic activity in male Sprague-Dawley rats by measuring amount of liver cholesterol after administration of 600 mg dose per kg of diet; how it was run: as §1
Rattus norvegicus [15] = species: Rattus norvegicus; test: The concentration required to reduce liver cholesterol half-way from the average orotic acid level to the basal level
How it was run: (§3)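 Dose-response testing in the 14-day orotic acid diet model, six male Sprague-Dawley rats per group. Midpoint dose (mg/kg diet) read from dose-response curves as the dietary level that brings liver cholesterol or triglyceride half-way between the orotic-acid-fed control and a basal control given no orotic acid.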

Rattus norvegicus [16] = test: Compound was tested for hypolipidemic activity in male Sprague-Dawley rats by measuring change in body weight after administration of 600 mg dose per kg of diet; how it was run: as §1
Rattus norvegicus [17] = test: Compound was tested for hypolipidemic activity in male Sprague-Dawley rats by measuring change in body weight after administration of 200 mg dose per kg of diet; how it was run: as §1
Rattus norvegicus [18] = test: Compound was tested for hypolipidemic activity in male Sprague-Dawley rats by measuring amount of liver triglyceride after administration of 400 mg dose per kg of diet; how it was run: as §1
Rattus norvegicus [19] = test: Compound was tested for hypolipidemic activity in male Sprague-Dawley rats by measuring amount of liver cholesterol after administration of 100 mg dose per kg of diet; how it was run: as §1
Rattus norvegicus [20] = species: Rattus norvegicus; test: The concentration required to reduce liver triglyceride half-way from the average orotic acid level to the basal level; how it was run: as §3
Rattus norvegicus [21] = test: Compound was tested for hypolipidemic activity in male Sprague-Dawley rats by measuring amount of liver cholesterol after administration of 200 mg dose per kg of diet; how it was run: as §1
Rattus norvegicus [22] = test: Compound was tested for hypolipidemic activity in male Sprague-Dawley rats by measuring amount of liver triglyceride after administration of 200 mg dose per kg of diet; how it was run: as §1
Rattus norvegicus [23] = test: Compound was tested for hypolipidemic activity in male Sprague-Dawley rats by measuring amount of liver cholesterol after administration of 735 mg dose per kg of diet; how it was run: as §1
Rattus norvegicus [24] = test: Compound was tested for hypolipidemic activity in male Sprague-Dawley rats by measuring change in body weight after administration of 735 mg dose per kg of diet; how it was run: as §1
Rattus norvegicus [25] = test: Compound was tested for hypolipidemic activity in male Sprague-Dawley rats by measuring amount of liver triglyceride after administration of 735 mg dose per kg of diet; how it was run: as §1
Rattus norvegicus [26] = test: Compound was tested for hypolipidemic activity in male Sprague-Dawley rats by measuring amount of liver triglyceride after administration of 729 mg dose per kg of diet; how it was run: as §1
Rattus norvegicus [27] = test: Compound was tested for hypolipidemic activity in male Sprague-Dawley rats by measuring amount of liver cholesterol after administration of 729 mg dose per kg of diet; how it was run: as §1
Rattus norvegicus [28] = test: Compound was tested for hypolipidemic activity in male Sprague-Dawley rats by measuring change in body weight after administration of 729 mg dose per kg of diet; how it was run: as §1
Rattus norvegicus [29] = test: Compound was tested for hypolipidemic activity in male Sprague-Dawley rats by measuring amount of liver triglyceride after administration of 750 mg dose per kg of diet; how it was run: as §1
Rattus norvegicus [30] = test: Compound was tested for hypolipidemic activity in male Sprague-Dawley rats by measuring change in body weight after administration of 750 mg dose per kg of diet; how it was run: as §1
Rattus norvegicus [31] = test: Compound was tested for hypolipidemic activity in male Sprague-Dawley rats by measuring amount of liver cholesterol after administration of 750 mg dose per kg of diet; how it was run: as §1
Rattus norvegicus [32] = species: Rattus norvegicus; test: The activity relative to DPTH. […] in liver cholesterol.; how it was run: as §2
Rattus norvegicus [33] = species: Rattus norvegicus; test: The activity relative to DPTH. in liver triglyceride.; how it was run: as §2

O=C1NC(=S)NC1(c1ccccc1)c1ccc(O)cc1 (racemic)
Body weight change (Rattus norvegicus [1]): 130 g
Liver cholesterol (Rattus norvegicus [2]): 9.1 mg/g
Liver TG (Rattus norvegicus [3]): 48 mg/g

O=C1N(c2ccccc2)C(=S)NC1(c1ccccc1)c1ccccc1
Liver cholesterol (Rattus norvegicus [4]): 8.6 mg/g
Body weight change (Rattus norvegicus [5]): 91 g
Liver TG (Rattus norvegicus [6]): 42 mg/g

O=C1NC(=S)NC1(c1ccccn1)c1ccccn1
Liver TG (Rattus norvegicus [7]): 16 mg/g
Liver cholesterol (Rattus norvegicus [8]): 2.8 mg/g
Body weight change (Rattus norvegicus [9]): 203 g
Liver TG (Rattus norvegicus [10]): 100 mg/g
Relative activity (Rattus norvegicus [11]): 1.33
Body weight change (Rattus norvegicus [12]): 180 g
Relative activity (Rattus norvegicus [13]): 0.43
Liver cholesterol (Rattus norvegicus [14]): 3 mg/g
Midpoint dose (Rattus norvegicus [15]): 180 mg/kg
Body weight change (Rattus norvegicus [16]): 132 g
Body weight change (Rattus norvegicus [17]): 181 g
Liver TG (Rattus norvegicus [18]): 28 mg/g
Liver cholesterol (Rattus norvegicus [19]): 17 mg/g
Midpoint dose (Rattus norvegicus [20]): 235 mg/kg
Liver cholesterol (Rattus norvegicus [21]): 10.3 mg/g
Liver TG (Rattus norvegicus [22]): 72 mg/g

COc1ccc(C2(c3ccc(OC)cc3)NC(=S)NC2=O)cc1
Liver cholesterol (Rattus norvegicus [23]): 21.6 mg/g
Body weight change (Rattus norvegicus [24]): 135 g
Liver TG (Rattus norvegicus [25]): 82 mg/g

CCCCN1C(=O)C(c2ccccn2)(c2ccccn2)NC1=S
Liver TG (Rattus norvegicus [26]): 85 mg/g
Liver cholesterol (Rattus norvegicus [27]): 12.2 mg/g
Body weight change (Rattus norvegicus [28]): 140 g

O=C1NC(=S)NC1(c1ccccc1)c1ccccc1 [THIOPHENYTOIN]
Liver TG (Rattus norvegicus [7]): 16 mg/g
Relative activity (Rattus norvegicus [11]): 1
Relative activity (Rattus norvegicus [13]): 1
Liver cholesterol (Rattus norvegicus [14]): 3 mg/g
Midpoint dose (Rattus norvegicus [15]): 240 mg/kg
Body weight change (Rattus norvegicus [16]): 136 g
Midpoint dose (Rattus norvegicus [20]): 100 mg/kg

O=C1NC(=S)NC1(c1ccc(Cl)cc1)c1ccc(Cl)cc1
Liver TG (Rattus norvegicus [29]): 82 mg/g
Body weight change (Rattus norvegicus [30]): 91 g
Liver cholesterol (Rattus norvegicus [31]): 13.2 mg/g

COc1ccc(C2(c3ccccc3)NC(=S)NC2=O)cc1 (racemic)
Body weight change (Rattus norvegicus [1]): 144 g
Liver cholesterol (Rattus norvegicus [2]): 23.1 mg/g
Liver TG (Rattus norvegicus [3]): 70 mg/g

CCCCN1C(=O)C(c2ccccc2)(c2ccccc2)NC1=S
Cholesterol (Rattus norvegicus [32]): 0.71
Liver TG (Rattus norvegicus [7]): 19 mg/g
Liver cholesterol (Rattus norvegicus [8]): 10.7 mg/g
TG (Rattus norvegicus [33]): 0.22
Body weight change (Rattus norvegicus [9]): 210 g
Relative activity (Rattus norvegicus [11]): 0.71
Relative activity (Rattus norvegicus [13]): 0.22
Liver cholesterol (Rattus norvegicus [14]): 4.2 mg/g
Cholesterol (Rattus norvegicus [15]): 340 mg kg-1 diet
Midpoint dose (Rattus norvegicus [15]): 340 mg/kg
Body weight change (Rattus norvegicus [16]): 134 g
Body weight change (Rattus norvegicus [17]): 185 g
Liver TG (Rattus norvegicus [18]): 70 mg/g
Midpoint dose (Rattus norvegicus [20]): 450 mg/kg
TG (Rattus norvegicus [20]): 450 mg kg-1 diet
Liver cholesterol (Rattus norvegicus [21]): 17.8 mg/g
Liver TG (Rattus norvegicus [22]): 97 mg/g
